Experimental data reported in ChEMBL document CHEMBL4038336 (J Med Chem, 2017).
The source made the active and inactive calls.

Legend:
[1] = Unbound drug level in swine brain at 1.6 mg/kg, iv infusion via saphenous vein after 60 mins by LC-MS/MS analysis; format: ADME, organism-based, Sus scrofa; conditions: pig, in vivo, 1 h
Method in brief: (§1)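 Swine, n = 2/dose. Dosing was iv infusion over 1 h (1.6 mg/kg or molar equivalent), with brain and plasma taken 60 min post-infusion and totals measured by LC–MS/MS after dabsyl derivatisation. Free levels were calculated from the totals using ultrafiltration-derived bound fractions for brain and plasma (10 µM, 37 °C, 30 min).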

[2] = Ratio of total drug level in swine brain to plasma at 1.6 mg/kg, iv infusion via saphenous vein after 60 mins by LC-MS/MS analysis; format: ADME, organism-based, Sus scrofa; conditions: pig, read-out: BPR
Method in brief: (§2)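 Terminal swine study using the same 1 h iv dosing, 1.6 mg/kg DON or molar equivalent (n = 2/dose). Animals were euthanized with pentobarbital/phenytoin at 60 min postinfusion. Plasma and full-thickness frontal cortex were collected. DON was quantified by LC-MS/MS after methanol extraction with glutamate-d5 IS and dabsyl chloride derivatization. Values are mean ± SEM.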

[3] = Total plasma concentration in swine at 1.6 mg/kg, iv infusion via saphenous vein after 60 mins by LC-MS/MS analysis; format: ADME, organism-based, Sus scrofa; conditions: pig; method in brief: as §2
[4] = tested on: Plasma; assay: Unbound plasma concentration in swine at 1.6 mg/kg, iv infusion via saphenous vein after 60 mins by LC-MS/MS analysis; format: ADME, organism-based, Sus scrofa; conditions: pig, in vivo, 1 h; method in brief: as §1
[5] = Total drug uptake in swine brain at 1.6 mg/kg, iv infusion via saphenous vein after 60 mins by LC-MS/MS analysis; format: ADME, organism-based, Sus scrofa; conditions: pig, in vivo, 1 h
Method in brief: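 Anaesthetised swine, n = 2/dose. Infusion iv via saphenous vein over 1 h at 1.6 mg/kg or molar equivalent, in saline with 5% ethanol and 5% Tween 80. Animals were euthanised 60 min post-infusion and frontal cortex sampled. Extraction used methanol with glutamate-d5, then dabsyl chloride derivatisation (pH 9.0, 60 °C, 15 min) and LC–QTOF-MS.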

[6] = Total drug uptake in swine cerebrospinal fluid at 1.6 mg/kg, iv infusion via saphenous vein after 60 mins by LC-MS/MS analysis; format: ADME, organism-based, Sus scrofa; conditions: pig, read-out: Drug uptake
Method in brief: (§3)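 Swine received DON 1.6 mg/kg or molar-equivalent prodrug by 1 h iv saphenous infusion in saline/5% ethanol/5% Tween 80 (n = 1/dose). Plasma was sampled via jugular catheter. CSF was taken from the cisterna magna at 60 min postdose. DON was methanol-extracted, dabsyl-derivatized and quantified by LC-MS/MS.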

[7] = Ratio of unbound drug level in swine brain to plasma at 1.6 mg/kg, iv infusion via saphenous vein after 60 mins by LC-MS/MS analysis; format: ADME, organism-based, Sus scrofa; conditions: pig
Method in brief: (§4)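 Free DON was derived from total swine brain and plasma levels at 60 min after 1.6 mg/kg-equivalent iv infusion. Unbound fraction came from ultrafiltration: DON 10 µM spiked into swine plasma or brain homogenate, 30 min at 37 °C, centrifuged through a 30 kDa cut-off filter at 37 °C for 45 min. fu = Cu/Ct × 100 by LC-MS/MS.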

[8] = Ratio of total drug level in swine cerebrospinal fluid to unbound plasma concentration in swine at 1.6 mg/kg, iv infusion via saphenous vein after 60 mins by LC-MS/MS analysis; format: ADME, organism-based, Sus scrofa; conditions: pig, in vivo, 1 h
[9] = Ratio of total drug level in swine cerebrospinal fluid to unbound drug level in swine brain at 1.6 mg/kg, iv infusion via saphenous vein after 60 mins by LC-MS/MS analysis; format: ADME, organism-based, Sus scrofa; conditions: pig, in vivo, 1 h; method in brief: as §4
[10] = Ratio of total drug level in swine cerebrospinal fluid to plasma at 1.6 mg/kg, iv infusion via saphenous vein after 60 mins by LC-MS/MS analysis; format: ADME, organism-based, Sus scrofa, CSF/Plasma; conditions: pig; method in brief: as §3
[11] = AUC (0 to t) in swine at 1.6 mg/kg, iv infusion via saphenous vein after 5 to 60 mins by LC-MS/MS analysis; format: ADME, organism-based, Sus scrofa; conditions: pig, in vivo
Method in brief: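 DON (1.6 mg/kg) or molar-equivalent prodrug in sterile saline with 5% ethanol and 5% Tween 80, given as 1 h iv infusion via saphenous catheter to swine (n = 1/dose). Plasma from jugular central venous catheter at predose, 5, 15, 30, 45, 60 min. DON extracted with methanol plus glutamate-d5 IS, dabsyl chloride derivatized, quantified by LC-MS/MS; AUC0–t from plasma profile.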

[12] = Fraction unbound in swine brain at 1.6 mg/kg, iv infusion via saphenous vein after 60 min post-infusion by LC-MS/MS analysis; format: ADME, organism-based, Sus scrofa; conditions: pig, in vivo, 1 h
[13] = Half life in swine brain at 10 uM after 30 to 60 mins by LC-MS/MS analysis; format: ADME, tissue-based, Sus scrofa; conditions: pig
Method in brief: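 Prodrugs at 10 µM spiked into swine brain homogenate (1% w/v) and incubated at 37 °C with orbital shaking. Triplicate aliquots were taken at 0, 30 and 60 min and quenched with ice-cold acetonitrile containing losartan IS. Prodrug was measured by LC-MS/MS as the analyte/IS peak-area ratio. t1/2 = 0.693/Kel, with Kel the slope of ln % remaining versus time.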

[14] = tested on: Human immunodeficiency virus; assay: Effect on EcoHIV viral DNA load in infected C57BL/6J mouse brain at 1 mg/kg, […] starting 1 day prior to EcoHIV infection and continuing every other day till day 30 measured after 30 days post infection by qPCR method; format: organism-based; conditions: in vivo, 720 h
[15] = tested on: Plasma; assay: Protein binding in swine plasma at 10 uM after 30 mins by ultrafiltration method; format: ADME, cell-free, Sus scrofa; conditions: pig, 0.5 h
Method in brief: (§5)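 Drug was spiked at 10 µM into swine plasma or swine brain homogenate and held 30 min at 37 °C. Samples were ultrafiltered (30 kDa cutoff) by centrifugation for 45 min at 37 °C, 1800g. Filtrate and unfiltered matrix were extracted and quantified by LC–MS/MS. Fraction unbound = Cu/Ct × 100.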

[16] = Protein binding in swine brain at 10 uM after 30 mins by ultrafiltration method; format: ADME, tissue-based, Sus scrofa; conditions: pig, 0.5 h; method in brief: as §5
[17] = tested on: Mus musculus; assay: Toxicity in EcoHIV-infected C57BL/6J mouse assessed as change in visual impairment at 1 mg/kg, […] starting 1 day prior to EcoHIV infection and continuing every other day till day 30 measured after 30 days post infection; format: organism-based; conditions: in vivo, 720 h
[18] = tested on: Human immunodeficiency virus; assay: Increase in EcoHIV viral DNA load in infected C57BL/6J mouse spleen at 1 mg/kg, […] starting 1 day prior to EcoHIV infection and continuing every other day till day 30 measured after 30 days post infection by qPCR method; format: organism-based; conditions: in vivo, 720 h
[19] = tested on: Mus musculus; assay: Toxicity in EcoHIV-infected C57BL/6J mouse assessed as diarrhea at 1 mg/kg, […] starting 1 day prior to EcoHIV infection and continuing every other day till day 30 measured after 30 days post infection; format: organism-based; conditions: in vivo, 720 h
[20] = tested on: Mus musculus; assay: Toxicity in EcoHIV-infected C57BL/6J mouse assessed as change in body weight at 1 mg/kg, […] starting 1 day prior to EcoHIV infection and continuing every other day till day 30 measured after 30 days post infection; format: organism-based; conditions: in vivo, 720 h
[21] = tested on: Mus musculus; assay: (§6) Decrease in cognitive decline in C57BL/6J mouse EcoHIV associated neurocognitive disorder model assessed as decrease in latency to escape to hidden platform at 1 mg/kg, […] starting 1 day prior to EcoHIV infection and continuing every other day till day 30 measured after 30 days post infection by radial arm water maze test; format: functional, organism-based
[22] = tested on: Mus musculus; assay: Toxicity in EcoHIV-infected C57BL/6J mouse assessed as change in motor function at 1 mg/kg, […] starting 1 day prior to EcoHIV infection and continuing every other day till day 30 measured after 30 days post infection; format: organism-based; conditions: in vivo, 720 h
[23] = tested on: Mus musculus; assay: as §6, with “number of errors across learning trial 1” for “latency”, “4 and retention trial” for “escape to hidden platform”; format: functional, organism-based
Method in brief: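 Male C57BL/6J mice, 5 weeks old, n = 8/group. Dosing was 1 mg/kg ip every other day, starting 1 day before ip EcoHIV (2 × 10^6 pg p24) or PBS sham, and continued through testing. From day 30 p.i., radial arm water maze: daily four 60 s learning trials, then a 60 s retention test after 30 min rest. Hidden platform arm rotated daily. Values are last-3-day averages.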

[24] = tested on: Mus musculus; assay: Effect on latency to escape to visible platform in C57BL/6J mouse EcoHIV associated neurocognitive disorder model at 1 mg/kg, […] starting 1 day prior to EcoHIV infection and continuing every other day till day 30 measured after 30 days post infection by radial arm water maze test; format: organism-based; conditions: in vivo, 720 h
Method in brief: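 Same mice, dosing and EcoHIV or sham inoculation as the maze study. After the hidden-platform radial arm water maze testing, latency to reach a visible platform in the same context was timed. This serves as a control for vision, motivation and swimming ability.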

AUC(0-t) [11]	half-life at 10 µM [13]	SMILES	Drug uptake(free) [1]	concentration at 1 h [3]	Cp(f) [4]	Drug uptake [5]	concentration at 1 h [6]	Kp uu at 1 h [7]	Kp at 1 h [10]	Drug uptake(free) [12]	other results
5.7 µM·h	31 min	CC(C)OC(=O)[C@H](CCC(=O)C=[N+]=[N-])NC(=O)OC(OC(=O)C(C)(C)C)c1ccccc1 (some centres not stated)	0.531 nmol/g	4.88 µM	3.86 µM	5.9 nmol/g	1.1 µM	0.157	0.069	0.53 nmol/g	Kp at 1 h [2]: 1.38; Ratio [8]: 0.087; Ratio [9]: 2.07
8 µM·h	75 min	CC(C)OC(=O)[C@H](CCC(=O)C=[N+]=[N-])NC(=O)O[C@H](C)OC(=O)C(C)(C)C									
	291 min	CC(C)OC(=O)[C@H](CCC(=O)C=[N+]=[N-])NC(=O)OC(C)(C)OC(=O)C(C)(C)C									

SMILES	AUC(0-t) [11]	half-life at 10 µM [13]	Drug uptake(free) [1]	concentration at 1 h [3]	Cp(f) [4]	Drug uptake [5]	concentration at 1 h [6]	Kp uu at 1 h [7]	Kp at 1 h [10]	Drug uptake(free) [12]	other results
[N-]=[N+]=CC(=O)CC[C@H](N)C(=O)O [6-DIAZO-5-OXO-L-NORLEUCINE]	29.9 µM·h		0.464 nmol/g	41.2 µM	32.5 µM	5.15 nmol/g	0.252 µM	0.017	0.005	0.46 to 0.531 nmol/g	Activity [14]: Non-Toxic; PPB [15]: 21%; PB [16]: 91%; Activity [17]: Non-Toxic; Activity [18]: Toxic; Activity [19]: Non-Toxic; Activity [20]: Non-Toxic; Activity [21]: Active; Activity [22]: Non-Toxic; Activity [23]: Active; Activity [24]: Non-Toxic
CC(C)OC(=O)[C@H](CCC(=O)C=[N+]=[N-])NC(=O)OC(OC(=O)C(C)(C)C)C(C)C (mixture of isomers)		35 min									
